In the library only some 2.3% were active in any assay of this set; here they are far more common.
TRPC4 agonist = activators of mouse TRPC4 channel, primary screen, Fluo4 calcium, HEK293 TRPC4beta/mu-opioid cells | B-score at 10 µM | Short transient receptor potential channel 4 (Mus musculus), Q9QUQ5 | Fluo4 calcium fluorescence; stronger effect = higher value | AID 2237, 2010 | actives 0.49% (n = 310,000);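 active means B-score above 5 SD of library B-scores, and initial fluorescence ratio not above library mean plus 5 SD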;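 further: positive B-score marks a calcium rise read as TRPC4 activation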
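System: HEK293 cells stably co-expressing mouse TRPC4beta and mu-opioid receptor; Schedule: Fluo4 dye loading 45 min at room temperature, 110 s recording; Detection: Fluo4 fluorescence, kinetic; Evaluation: B-scored integrated calcium fluorescence ratio; Controls: buffer (low) and maximal DAMGO (high).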
TRPC4 potent = positive allosteric modulators of TRPC4, primary screen, cell-based, mouse TRPC4beta, HEK293 mu-opioid, Fluo-4 calcium. DAMGO EC20, Fluo-4 Ca2+ flux; stronger effect = higher value. B-score at 10 µM. AID 2227, 2009. actives 0.42% (n = 310,000). Short transient receptor potential channel 4 (Mus musculus), Q9QUQ5;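 active means B-score of calcium response area above 5 SD of library B-scores, with initial fluorescence ratio within 5 SD of library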;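 further: B-score of integrated fluorescence ratio over time as area under calcium response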
TRPC6 inhibitor = mouse TRPC6 channel inhibitors, primary screen, cell-based, HEK293, membrane potential dye | Short transient receptor potential channel 6 (Mus musculus), Q61143 | ACh-evoked depolarization; stronger effect = lower value | B-score at 10 µM | actives 1.1% (n = 310,000) | AID 2553, 2010;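 active means B-score under library mean minus 3 SD, initial fluorescence not abnormally high, positive integrated signal ratio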;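 further: B-score derived from integrated fluorescence ratio over the kinetic read; more negative B-score means stronger inhibition of depolarization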
Target sequence (Q61143 whole entry, looked up): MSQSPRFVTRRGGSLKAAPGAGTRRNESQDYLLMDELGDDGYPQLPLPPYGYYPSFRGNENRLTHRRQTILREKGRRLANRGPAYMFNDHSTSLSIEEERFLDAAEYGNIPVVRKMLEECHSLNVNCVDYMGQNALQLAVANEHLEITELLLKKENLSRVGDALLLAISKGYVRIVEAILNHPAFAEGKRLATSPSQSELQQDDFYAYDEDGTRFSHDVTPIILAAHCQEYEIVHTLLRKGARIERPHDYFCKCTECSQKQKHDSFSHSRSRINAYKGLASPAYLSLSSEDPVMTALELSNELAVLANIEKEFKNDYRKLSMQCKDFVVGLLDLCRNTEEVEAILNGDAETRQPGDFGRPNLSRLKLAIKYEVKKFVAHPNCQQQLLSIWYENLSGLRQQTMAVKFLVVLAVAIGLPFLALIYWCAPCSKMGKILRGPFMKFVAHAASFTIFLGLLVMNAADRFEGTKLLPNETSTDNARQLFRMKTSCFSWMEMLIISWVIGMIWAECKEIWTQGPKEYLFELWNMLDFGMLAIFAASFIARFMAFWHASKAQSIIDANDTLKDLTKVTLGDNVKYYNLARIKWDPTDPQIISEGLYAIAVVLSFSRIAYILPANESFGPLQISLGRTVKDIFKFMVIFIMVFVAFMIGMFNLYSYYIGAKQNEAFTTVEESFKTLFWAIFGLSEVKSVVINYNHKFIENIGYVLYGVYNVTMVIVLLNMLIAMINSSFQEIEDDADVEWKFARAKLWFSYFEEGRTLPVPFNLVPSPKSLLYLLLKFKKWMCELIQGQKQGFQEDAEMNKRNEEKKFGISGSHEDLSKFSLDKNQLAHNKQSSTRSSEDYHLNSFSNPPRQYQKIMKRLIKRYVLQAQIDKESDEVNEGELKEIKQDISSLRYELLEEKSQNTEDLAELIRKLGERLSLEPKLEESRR
TRPC4 inh = inhibitors of mouse TRPC4 channel, primary screen, Fluo4 calcium, HEK293 TRPC4beta/mu-opioid cells; DAMGO-evoked Fluo4 calcium flux; stronger effect = lower value; B-score at 10 µM; actives 0.39% (n = 300,000); AID 2247, 2010;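 active means B-score over 3 SD under the library average, no early fluorescence shift, positive overall ratio signal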
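Signal: kinetic Fluo4 fluorescence imaging of calcium influx. Material: stable TRPC4beta/mu-opioid receptor HEK293 cells. Probe or stimulus: DAMGO in two steps, submaximal then maximal.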
TRPC6 act = mouse TRPC6 channel activators, primary screen, cell-based, HEK293, membrane potential dye. Short transient receptor potential channel 6 (Mus musculus), Q61143. HEK293-TRPC6 membrane potential dye fluorescence; stronger effect = higher value. B-score at 10 µM. actives 0.13% (n = 310,000). AID 2550, 2010;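 active means B-score of the integrated fluorescence ratio above library mean plus 3 SD, and starting fluorescence ratio within library mean plus 5 SD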;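 further: higher score means more depolarization so channel activation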
* marks the source's active call; other numbers are inactive results; i = inactive.

SMILES | TRPC4 agonist | TRPC4 potent | TRPC6 inhibitor | TRPC4 inh | TRPC6 act
O=C(NCc1ccccn1)c1ccc(Cl)c(S(=O)(=O)N2CCOCC2)c1 | i | i | i | i | i
CCONc1ncnc2nonc12 | i | i | i | i | i
O=C(COc1ccc(/C=N/NC(=O)c2ccncc2)cc1)Nc1ccc([N+](=O)[O-])cc1 | i | i | i | i | i
CCOC(=O)c1c(NC(=O)C2CC(Cl)=CCC2C(=O)O)sc2c1CCCCC2 (stereo unspecified) | i | i | i | -6* | i
Cc1ccc(C(=O)N2N=C(c3cccc(NS(C)(=O)=O)c3)CC2c2cccs2)cc1 (stereo unspecified) | i | i | i | i | i
CCc1cc(C(=O)NCCN(C)C)cs1 | 78* | i | i | i | i
Oc1c(Br)cc(Br)cc1C=Nc1ccc2[nH]ncc2c1 | i | i | i | -7* | i
Cc1ccccc1C(=O)NNC(=S)NC(=O)c1cccs1 | 159* | i | i | i | i
COc1ccc(C(=O)N/C(=C\c2ccccc2)C(=O)NCc2cccnc2)cc1 | i | i | i | i | i
Cc1ccc(C2c3c(C)nn(-c4ccc([N+](=O)[O-])cc4)c3N=C3C(=O)Nc4ccccc4N32)cc1 (stereo unspecified) | i | i | -5.28* | i | i
COc1ccc(CN2CCN(c3nc4ccccc4s3)CC2)cc1 | i | 23* | i | i | i
S=C1NC(c2ccccc2)=NCN1c1ccc(Cl)cc1 | i | 10* | i | i | i
CCCC[C@@H]1CN=C(N)N1CC(C)(C)C | i | i | i | i | i
CC1CCCCN1S(=O)(=O)c1csc(C(N)=O)c1 (stereo unspecified) | i | i | i | i | i
COCCn1nnnc1C(c1cc2ccc(OC)cc2[nH]c1=O)N1CCN(C2CCCCC2)CC1 (stereo unspecified) | 136* | i | i | i | i
CC(C)CNC(=O)CSc1n[nH]c(=O)n1CCc1ccccc1 | i | i | i | i | i
Cc1cccn2c(=O)c3cc(C(N)=S)c(=N)n(CCCN4CCOCC4)c3nc12 | i | i | i | i | i
Cc1cccc(-n2c(SCC(=O)N3CC(=O)Nc4ccccc43)nc3ccccc3c2=O)c1C | i | i | i | i | i
Cc1ccc(/C=N/NC(=O)NC2CCCCC2)o1 | i | 72* | i | i | i
CN(C)c1ccc(C(=S)N2CCN(c3ccc([N+](=O)[O-])cc3)CC2)cc1 | i | 19* | i | i | i
CN(CC(=O)Nc1ccc(F)cc1)C(=O)COC(=O)C1CCN(c2ccc(C(F)(F)F)cn2)CC1 | i | i | i | -5* | i
CCCCc1nnc(NC(=O)C2CCN(c3ncnc4sc(C)c(C)c34)CC2)s1 | i | 93* | i | i | i
O=C(c1ccc(Cl)c(Cl)c1)N(Cc1ccco1)c1ccc(O)cc1 | i | i | i | -7* | i
O=C1OCC=C1NNC(=O)c1cccnc1 | i | i | i | i | i
CC(C)c1cc(NCCCN2CCOCC2)n2c(nc3ccccc32)c1C#N | i | i | i | i | i
SMILES | TRPC4 agonist | TRPC4 potent | TRPC6 inhibitor | TRPC4 inh | TRPC6 act
Cc1ccc(N/C(N)=N/c2nc3c(c(=O)[nH]2)CCCC3)c(C)c1 | i | i | i | i | i
CCOc1ccc2ccccc2c1CNCCc1ccc(S(N)(=O)=O)cc1 | i | i | i | -6* | i
COC(=O)c1sc(NC(=S)NC(=O)c2ccccc2C)nc1C | 49* | i | i | i | i
CC1CC(C)CN(C(=O)c2cc3c(s2)CCC3)C1 (stereo unspecified) | i | i | i | i | i
CC(=O)c1ccc(NC(=O)CN2C(=O)COc3ccc(S(=O)(=O)N4CCCC4)cc32)cc1 | i | i | i | i | i
COc1ccc2c(Cl)c(-c3nnc(SCC(=O)c4ccccc4)n3C)sc2c1 | 104* | i | i | i | i
COc1ccc(-n2c(-c3ccc(Br)cc3)nc(=S)c3c2CCCC3)cc1 | i | i | i | i | i
O=C(CSc1nc(=O)n(CCN2CCOCC2)c2c1CCC2)Nc1ccc(OC(F)(F)F)cc1 | i | i | i | -6* | i
N#CCOC(=O)C1c2ccccc2Oc2ccccc21 | i | i | i | i | i
CCCCN(CC)CCNC(=O)CCC(=O)Nc1ccc2nc(N3CCN(C)CC3)cc(C)c2c1 | 118* | i | i | i | i
CC1=NNC(=O)/C1=C\c1cn(-c2ccccc2)nc1-c1ccccc1 | i | 10* | i | i | i
CNS(=O)(=O)c1cccc(C(=O)NCC2(N3CCCCC3)CCCCC2)c1 | i | i | i | i | i
c1ccc2c(CC3=NCCN3)cccc2c1 | i | i | i | i | i
COc1cccc(N2C(=O)CC(N3CCN(CCN=CC4=C(O)CC(C)(C)CC4=O)CC3)C2=O)c1 (stereo unspecified) | i | 16* | i | i | i
CCOC(=O)C1(Cc2cccc(OC)c2)CCN(Cc2cnc(SC)nc2)CC1 | i | i | i | -5* | i
CCc1nc(N=C(N)N)nc2ccccc12 | i | i | i | i | i
CCn1cc(C(=O)NC2CCc3ccccc32)c(=O)c2ccc(C)nc21 (stereo unspecified) | i | i | i | i | i
CC(C)c1ccccc1NC(=O)c1ccc2ncsc2c1 | i | i | i | i | i
COc1ccc(C2CC2/C(=N/O)c2ccccc2)cc1 (stereo unspecified) | i | i | i | -8* | i
Cc1ccc(Cn2c(Cc3ccccc3)nc3ccccc32)cc1 | i | i | i | -6* | i
CC(NCCS(=O)(=O)c1ccc(Cl)cc1)c1cccc(Cl)c1 (stereo unspecified) | i | i | i | i | i
C=CCn1c(SCC(=O)c2ccc(NS(=O)(=O)c3ccccc3)cc2)nnc1-c1cccs1 | i | 18* | i | i | i
Cc1ccc2cccnc2c1N | i | i | i | i | i
Cc1cc(-c2nn(-c3ccccc3F)cc2CN(C)CC(O)CO)c(C)s1 (stereo unspecified) | i | i | i | i | i

Assay outcomes deposited in PubChem BioAssay by Johns Hopkins Ion Channel Center.
